Key:
Rattus norvegicus [1] = assay: Hyperlipidemic activity was assessed by measuring cholesterol in Sprague-Dawley male rats at 50 mg/kg; assay type: functional
Summary of the method: (§1)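 Sprague-Dawley rats were fed the hyperlipidemic Nath's diet for 15 days and dosed orally at 50 or 200 mg/kg, or at 6.25, 12.5 and 25 mg/kg on a diet with 0.5% cholesterol and cholic acid. After an 18-h fast they were killed on day 16, 24 h after the last dose. Serum total cholesterol and triglycerides were assayed, and liver weight was expressed per 100 g bodyweight. Groups were compared with Nath's-diet controls by Student's t test.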

Rattus norvegicus [2] = assay: Hypolipidemic activity was assessed in Variation of the carnitine acetyl transferase was expressed as units per mg of protein in F 344 rats at 20 mg/kg
Rattus norvegicus [3] = assay: Hyperlipidemic activity was assessed by measuring triglycerides in Sprague-Dawley male rats at 50 mg/kg; assay type: functional; summary of the method: as §1
Rattus norvegicus [4] = assay: Hypolipidemic activity was assessed by measuring body weight in F 344 rats at 20 mg/kg
Rattus norvegicus [5] = assay: Hypolipidemic activity was assessed by measuring liver weight in Sprague-Dawley male rats at 50 mg/kg; assay type: functional; details: dose 20 mg/kg; in the assay text read “F 344 rats at 20 mg/kg” for “Sprague-Dawley male rats at 50 mg/kg”
Rattus norvegicus [6] = assay: Hypolipidemic activity was assessed by measuring cholesterol in Sprague-Dawley male rats at 50 mg/kg; assay type: functional
Summary of the method: (§2)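 Male Sprague-Dawley rats (185-g mean bodyweight) on a normal diet were dosed orally for 4 consecutive days at 50 mg/kg or 200 mg/kg. They were fasted 18 h, and blood was drawn from the abdominal aorta 24 h after the last dose. Serum total cholesterol, triglycerides (mg/100 mL) and lipoprotein α-cholesterol (% of total cholesterol) were measured. Groups of 10–40 rats were compared with controls by Student's t test.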

Rattus norvegicus [7] = assay: Hypolipidemic activity was assessed by measuring alpha-cholesterol in Sprague-Dawley male rats at 50 mg/kg; assay type: functional; summary of the method: as §2
Rattus norvegicus [8] = assay: Hypolipidemic activity was assessed inVariation of the enoyl-CoA oxide (umol/min mg) in F 344 rats at 20 mg/kg
Rattus norvegicus [9] = assay: Hypolipidemic activity was assessed by measuring triglycerides in Sprague-Dawley male rats at 50 mg/kg; assay type: functional; summary of the method: as §2
Rattus norvegicus [10] = assay: Hypolipidemic activity was assessed in variation of palmitoyl-CoA oxide (umol/min mg) in F 344 rats at 20 mg/kg
[11] = Evaluated for the dose that causes 50 % lethality in Sprague-Dawley male rats; assay type: ADME, organism-based; details: rat, in vivo
Rattus norvegicus [12] = assay: Hypolipidemic activity was assessed in variation of the liver enzyme catalase was expressed as units per mg of protein in F 344 rats at 20 mg/kg
Rattus norvegicus [13] = assay: Hyperlipidemic activity was assessed by measuring liver weight in Sprague-Dawley male rats at 50 mg/kg; assay type: functional; summary of the method: as §1
[14] = Compound was evaluated for the dose that causes […] in Sprague-Dawley male rats; assay type: ADME, organism-based; details: rat, in vivo
Rattus norvegicus [15] = assay: Hypolipidemic activity was assessed by measuring cholesterol in Sprague-Dawley male rats at 200 mg/kg; assay type: functional; summary of the method: as §2
Rattus norvegicus [16] = assay: Hypolipidemic activity was assessed by measuring triglycerides in Sprague-Dawley male rats at 200 mg/kg; assay type: functional; summary of the method: as §2
Rattus norvegicus [17] = assay: Hypolipidemic activity was assessed by measuring alpha-cholesterol in Sprague-Dawley male rats at 200 mg/kg; assay type: functional; summary of the method: as §2

Compound | Cholesterol (Rattus norvegicus [6]) [mg 100ml-1] | Alpha-cholesterol (Rattus norvegicus [7]; dose 50 mg/kg) [%] | Triglycerides (Rattus norvegicus [9]) [mg/100 mL] | LD50 [11] [mg/kg] | LD50 [14] [mg/kg] | Cholesterol (Rattus norvegicus [15]) [mg 100ml-1] | Triglycerides (Rattus norvegicus [16]) [mg/100 mL] | Alpha-cholesterol (Rattus norvegicus [17]) [%] | other results
Cc1cccc(Nc2cc(Cl)nc(OCC(=O)O)n2)c1C | <57.3 | <83.8 | < 67.3 | 1080 |  |  |  |  | Cholesterol (Rattus norvegicus [1]): <548.8 mg 100ml-1; Carnitine acetyl transferase (Rattus norvegicus [2]): 10 U/mg protein; Triglycerides (Rattus norvegicus [3]): <215.6 mg 100ml-1; Body weight (Rattus norvegicus [4]): 245 g; Liver weight (Rattus norvegicus [5]): 4.5 g (100g of body weight)-1; Enoyl-CoA hydratase (Rattus norvegicus [8]): 2.5 µM/min/mg; Palmitoyl-CoA oxid (Rattus norvegicus [10]): 0.088 µM/min/mg; Catalase (Rattus norvegicus [12]): 77 U/mg protein; Liver weight (Rattus norvegicus [13]): 6.29 g 100g-1
Cc1cccc(Nc2nc(Cl)nc(N(C)C)n2)c1C |  |  |  |  | < 2000 | 80.8 | < 91.4 | 78.6 | 
CN(C)c1nc(Cl)nc(N(C)C)n1 | 84.8 | 70 |  |  |  |  |  |  | 
CSc1nc(Cl)cc(Nc2cccc(C)c2C)n1 | <54.2 | 72.3 | 106 | 1250 |  |  |  |  | 
Cc1cccc(Oc2cc(Cl)nc(N(C)C)n2)c1C |  |  |  |  | < 2000 | 76.7 | 102 | 72.6 | 
Cc1cccc(N(C)c2cc(Cl)nc(S)n2)c1C |  |  |  |  | 1780 | 65.8 | < 79.1 | 74.4 | 
Cc1cccc(N(C)c2cc(Cl)nc(N(C)C)n2)c1C |  |  |  |  | < 2500 | 63.2 | 89.8 | 90 | 
Cc1cccc(N(C)c2cc(Cl)nc(NCC(=O)O)n2)c1C | <68.4 | 77 | < 50 | 995 |  |  |  |  | 
Cc1cccc(Nc2nc(Cl)nc(OCC(=O)O)n2)c1C |  |  |  |  | 1180 | 72 | < 65.5 | <82.1 | 
CN(C)c1cc(Cl)nc(N(C)C)n1 | <103.7 |  |  | < 2500 |  |  |  |  | Alpha-cholesterol (Rattus norvegicus [7]; dose 200 mg/kg, in the assay text read “200 mg/kg” for “50 mg/kg”): 75.7%
Cc1cccc(Nc2nc(Cl)nc(N(C)CC(=O)O)n2)c1C |  |  |  |  | 1220 | 76.8 | < 74.6 | 79.8 | 
Cc1cccc(Oc2cc(Cl)nc(SCC(=O)O)n2)c1C | <67.7 | 77 | < 56.4 | 1290 |  |  |  |  | 

Source: ChEMBL document CHEMBL1122536, “Novel pyrimidine and 1,3,5-triazine hypolipidemic agents” (J Med Chem, 1984)
